Here are results for six molecules from ChEMBL document CHEMBL1147747, “HIV integrase inhibitors with nucleobase scaffolds: discovery of a highly potent anti-HIV agent” (J Med Chem, 2006).

For orientation: IC50 means the midpoint of a concentration-inhibition curve. As usually defined, the CC50 is the concentration giving 50% cytotoxicity. High values mean better tolerance by the cells, low ones harm at low concentration. A word on the IC90: it is the concentration needed for an effect of 90%.

Structures are written as SMILES. Calls of active or inactive are those of the source. No cut-off for these calls is given here.

Series [1] addresses T1, Human immunodeficiency virus type 1 integrase (Human immunodeficiency virus 1, UniProt Q7ZJM1). Briefly: Inhibition of 3' processing step of wt HIV1 integrase.
For series [2], the target named is T1, Human immunodeficiency virus type 1 integrase. The series can be described thus: Inhibition of strand transfer step of wt HIV1 integrase.
Series [3] deals with HeLa. The series can be described thus: Anti HIV activity against HIV1 NL4-3 in HeLa-CD4-LTR-beta-gal cells in MAGI-X4 assay. The class given is functional, cell-based. The method, boiled down:
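MAGI-X4 assay in HeLa-CD4-LTR-β-gal cells infected with HIV-1 NL4-3. Detects blocks in replication up to and including Tat transactivation of the LTR. Triplicate determinations over serial ½log10 dilutions (six to nine concentrations). AZT served as positive control.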

Series [4] concerns PBMC. The series can be described thus: Antiviral activity against HIV1 TEKI replication in PBMC at 1 uM. The series is classed as functional, cell-based. To be noted: Homo sapiens. The method in brief:
(§1)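 PBMC cell-based microtiter anti-HIV assay against clinical isolate HIV-1 TEKI (NSI phenotype) or HIV-1 NL4-3 (SI phenotype). Test materials were run in triplicate as serial ½log10 dilutions, six to nine concentrations, from a stated high concentration (200 μM or 1 μM). IC50 and IC90 were determined, with cell viability measured in parallel. AZT was the MOI-sensitive positive control.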

Series [5] deals with PBMC. Briefly: Antiviral activity against HIV1 NL4-3 replication in PBMC at 1 uM. The series is classed as functional, cell-based. Particulars: Homo sapiens, NL4-3, PBMC. The method, boiled down: as §1
Series [6] is described as follows: Therapeutic index (TI=CC50/IC50) in HIV1 TEKI at 1 uM. The class given is cell-based. Particulars: PBMC infected with HIV-1 TEKI; read-out: Ratio CC50/IC50. The method in brief: (§2)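 Therapeutic index was calculated as CC50/IC50 from the PBMC assay, using HIV-1 NL4-3 or HIV-1 TEKI. Cell viability gave CC50, and antiviral readout gave IC50. Triplicate serial ½log10 dilutions were used, with a high test concentration of 200 μM or 1 μM.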

Series [7] can be described thus: Therapeutic index (TI=CC50/IC50) in HIV1 NL4-3 at uM. The series is classed as cell-based. Particulars: PBMC infected with HIV-1 NL4-3; read-out: Ratio CC50/IC50. The method, boiled down:
as §2

The test system of series [8] is PBMC. Briefly: Antiviral activity against HIV1 TEKI replication in PBMC at 200 uM. To be noted: Homo sapiens. The series is classed as functional, cell-based. The method in brief:
as §1

The subject of series [9] is PBMC. Briefly: Antiviral activity against HIV1 NL4-3 replication in PBMC at 200 uM. The series is classed as functional, cell-based. To be noted: Homo sapiens, NL4-3, PBMC. The method in brief: as §1
Series [10] deals with HeLa. Briefly: Cytotoxicity against HeLa-CD4-LTR-beta-gal cells at 200 uM. The class given is functional, cell-based. To be noted: Homo sapiens. The method in brief: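 Cytotoxicity was measured in HeLa-CD4-LTR-β-gal cells within the MAGI-X4 assay. Up to 200 μM was tested, in triplicate, as serial ½log10 dilutions.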
A short description of series [11]: in vitro. To be noted: PBMC infected with HIV-1 NL4-3.
Series [12] can be described thus: in vitro. Particulars: PBMC infected with HIV-1 TEKI.

T1 sequence (Q7ZJM1 whole entry): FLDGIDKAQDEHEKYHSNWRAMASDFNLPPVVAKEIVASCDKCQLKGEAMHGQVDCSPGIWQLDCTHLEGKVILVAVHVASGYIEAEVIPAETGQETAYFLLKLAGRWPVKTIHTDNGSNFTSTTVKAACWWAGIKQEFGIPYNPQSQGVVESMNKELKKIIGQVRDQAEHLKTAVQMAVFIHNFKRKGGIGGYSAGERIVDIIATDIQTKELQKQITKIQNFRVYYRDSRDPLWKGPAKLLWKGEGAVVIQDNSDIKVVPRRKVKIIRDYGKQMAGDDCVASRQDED

For `O=C(O)C(=O)/C=C(\O)c1cn(Cc2ccc(F)cc2)c(=O)n(Cc2ccc(F)cc2)c1=O`, the IC50 in [1] was 3900 nM; in series [2], less than 700 nM.

`Cc1cn([C@H]2C[C@H](N=[N+]=[N-])[C@@H](CO)O2)c(=O)[nH]c1=O` [ZIDOVUDINE]: the result in the series with HeLa [3] was Active. The CC50 in the series with PBMC [4] and in the series with PBMC [5] was greater than 1000 nM in each case. Further, the IC50 worked out at 0.14 nM in the series on PBMC [4] and 0.18 nM in the series on PBMC [5]. Besides, the selectivity ratio was greater than 7140 in series [6] and greater than 5560 in series [7].

As for `O=C(O)C(=O)/C=C(\O)c1cn(Cc2ccccc2F)c(=O)n(Cc2ccccc2F)c1=O`, the IC50 in series [1] was 4100 nM; in series [2], less than 600 nM.

For the molecule `O=C(O)C(=O)/C=C(\O)c1cn(Cc2ccccc2)c(=O)n(Cc2ccccc2)c1=O`, in the series on HeLa [3], the outcome was Active. Moreover, the IC50 in [1] was 3700 nM; in [2] it was 200 nM; in the series with PBMC [8] it was 50 nM; in the series on PBMC [9], less than 20 nM. Also, the CC50 with PBMC [8] and in the series on PBMC [9] was greater than 200000 nM in each case. Besides, the CC90 in the series with PBMC [8] and with PBMC [9] was greater than 200000 nM throughout. For the same molecule, the figures for the IC90 in the series with PBMC [8] and with PBMC [9] were 3910 nM and 1540 nM, respectively. Also, the outcome with HeLa [10] was inactive. For the same molecule, the selectivity ratio at 200 µM was greater than 10000 in “in vitro [11]” and greater than 4000 in “in vitro [12]”.

Consider `O=C(O)C(=O)/C=C(\O)c1cn(Cc2ccccc2)c(=O)[nH]c1=O`, for which the IC50 in series [1] turned out to be 10000 nM; in [2], 500 nM.

As to `CC(C)(C)NC(=O)[C@@H]1C[C@@H]2CCCC[C@@H]2CN1C[C@@H](O)[C@H](Cc1ccccc1)NC(=O)[C@H](CC(N)=O)NC(=O)c1ccc2ccccc2n1`, the result in the series with HeLa [3] was inactive.
